Here are results for two compounds from ChEMBL document CHEMBL6134795, “Mannich reaction mediated derivatization of chromones and their biological evaluations as putative multipotent ligands for the treatment of Alzheimer's disease” (RSC Med Chem, 2024).

In data set [1] the target is T1, Cholinesterase (Homo sapiens, UniProt P06276). As to the kind of experiment: Inhibition of BuChE (unknown origin). A digest of the protocol: (§1)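 Ellman method as for AChE, using butyrylcholinesterase with BTCI as substrate. Enzyme and compound preincubated 30 min at 37 °C in a CO2 incubator, then DTNB and BTCI added; absorbance read at 417 nm. Screening at 20 μM as % inhibition; IC50 for compounds exceeding 50% inhibition at 20 μM. Triplicate.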
T1 sequence (P06276 whole entry): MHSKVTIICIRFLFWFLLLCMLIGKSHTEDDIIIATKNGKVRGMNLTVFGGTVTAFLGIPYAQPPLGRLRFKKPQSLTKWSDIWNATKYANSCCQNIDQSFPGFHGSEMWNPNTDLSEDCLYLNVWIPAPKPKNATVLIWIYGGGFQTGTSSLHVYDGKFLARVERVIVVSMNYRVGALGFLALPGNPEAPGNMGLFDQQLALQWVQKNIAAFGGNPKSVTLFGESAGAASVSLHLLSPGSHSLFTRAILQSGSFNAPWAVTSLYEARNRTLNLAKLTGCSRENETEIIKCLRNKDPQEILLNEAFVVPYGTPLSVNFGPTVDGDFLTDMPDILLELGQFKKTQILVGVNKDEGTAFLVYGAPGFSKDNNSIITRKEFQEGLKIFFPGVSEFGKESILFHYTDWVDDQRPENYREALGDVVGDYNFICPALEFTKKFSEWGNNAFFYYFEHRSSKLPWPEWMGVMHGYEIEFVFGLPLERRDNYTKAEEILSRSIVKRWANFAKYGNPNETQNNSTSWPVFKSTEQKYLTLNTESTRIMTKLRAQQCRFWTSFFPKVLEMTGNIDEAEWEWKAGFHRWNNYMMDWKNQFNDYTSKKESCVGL

The target in data set [2] is T2, Amine oxidase [flavin-containing] B (Homo sapiens, UniProt P27338).
T2 sequence (P27338 whole entry): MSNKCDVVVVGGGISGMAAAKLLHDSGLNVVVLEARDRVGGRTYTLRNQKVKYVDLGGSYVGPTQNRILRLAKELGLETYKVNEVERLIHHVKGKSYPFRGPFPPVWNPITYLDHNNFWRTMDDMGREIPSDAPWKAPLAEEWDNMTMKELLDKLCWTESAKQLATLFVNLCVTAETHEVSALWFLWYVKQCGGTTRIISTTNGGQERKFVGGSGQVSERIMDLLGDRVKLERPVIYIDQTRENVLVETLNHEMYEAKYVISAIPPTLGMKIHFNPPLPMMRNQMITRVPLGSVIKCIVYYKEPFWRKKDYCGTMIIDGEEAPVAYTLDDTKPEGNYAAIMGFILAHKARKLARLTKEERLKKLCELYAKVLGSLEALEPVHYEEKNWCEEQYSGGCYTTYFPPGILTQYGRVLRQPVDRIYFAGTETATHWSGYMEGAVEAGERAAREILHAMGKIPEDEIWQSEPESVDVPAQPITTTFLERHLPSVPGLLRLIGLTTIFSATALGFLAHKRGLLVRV
As to the kind of experiment: Inhibition of MAO-B (unknown origin).

The target in data set [3] is T3, Acetylcholinesterase (Homo sapiens, UniProt P22303). As to the kind of experiment: Inhibition of AChE (unknown origin). An outline of the steps: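 Recombinant AChE (0.5 U ml-1) preincubated with compound for 30 min at 37 °C in a CO2 incubator. DTNB and acetylthiocholine substrate (AChSI) then added, and absorbance read at 417 nm. Screening at 20 μM as % inhibition; IC50 determined for compounds giving over 50% inhibition at 20 μM. Run in triplicate.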
T3 sequence (P22303 whole entry): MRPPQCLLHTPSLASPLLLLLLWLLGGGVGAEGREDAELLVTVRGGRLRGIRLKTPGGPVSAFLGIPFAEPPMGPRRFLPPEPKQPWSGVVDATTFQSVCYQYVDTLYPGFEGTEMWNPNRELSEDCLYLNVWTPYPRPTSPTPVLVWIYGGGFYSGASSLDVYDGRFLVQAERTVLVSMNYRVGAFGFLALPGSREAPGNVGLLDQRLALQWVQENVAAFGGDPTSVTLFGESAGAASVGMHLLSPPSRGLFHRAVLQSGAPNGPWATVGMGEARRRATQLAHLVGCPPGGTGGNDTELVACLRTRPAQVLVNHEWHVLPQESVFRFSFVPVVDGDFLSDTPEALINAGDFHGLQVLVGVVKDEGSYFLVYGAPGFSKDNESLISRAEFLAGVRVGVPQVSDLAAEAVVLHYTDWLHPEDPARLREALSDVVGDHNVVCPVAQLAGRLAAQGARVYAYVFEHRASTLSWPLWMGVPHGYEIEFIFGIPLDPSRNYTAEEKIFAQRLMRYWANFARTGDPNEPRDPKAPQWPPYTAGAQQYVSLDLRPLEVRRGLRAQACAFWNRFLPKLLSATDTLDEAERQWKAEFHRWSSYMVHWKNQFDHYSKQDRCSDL

Data set [4] addresses T3, Acetylcholinesterase. Briefly: Reversible inhibition of AChE (unknown origin) assessed as residual activity at 0.1 times IC50 incubated for 30 mins by dilution method relative to control. A digest of the protocol:
(§2)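 Samples then diluted 100-fold with substrate, giving final inhibitor levels of 0.1× and 1× IC50. Recovered activity measured relative to control; triplicate.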

Data set [5] deals with T2, Amine oxidase [flavin-containing] B. Briefly: Reversible inhibition of MAO-B (unknown origin) assessed as residual activity at 10 times IC50 incubated for 30 mins by dilution method relative to control. As to conditions: 0.5 h.
The test system of data set [6] is SH-SY5Y. Briefly: Cytotoxicity against human SH-SY5Y cells assessed as cell viability at 1 uM by MTT assay relative to control. As to conditions: read-out: Activity. It counts as functional. A digest of the protocol: (§3)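 SH-SY5Y cells (DMEM/F-12 with 10% FBS, 1% horse serum, 1% penicillin) preincubated 24 h with compound at 1, 5 or 25 μM; MTT converted to formazan, solubilised in DMSO, absorbance read at 595 nm; viability expressed as percentage of untreated control.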
In general terms: Tetrazolium dyes change colour on reduction, which living cells bring about.

Data set [7] concerns the target T3, Acetylcholinesterase. Briefly: Reversible inhibition of AChE (unknown origin) assessed as residual activity at 1 times IC50 incubated for 30 mins by dilution method relative to control. A digest of the protocol:
as §2

Data set [8] concerns SH-SY5Y. Briefly: Neuroprotective activity against 6-OHDA-induced cytotoxicity in human SH-SY5Y cells assessed as cell viability at 25 uM incubated for 24 hrs followed by exposure to 6-OHDA by MTT assay relative to control. It counts as functional. As to conditions: read-out: Activity. A digest of the protocol: (§4)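 SH-SY5Y cells treated with compound (1, 5, 25 μM) and challenged with 6-OHDA; cultured 24 h at 37 °C under humidified 5% CO2. Viability measured by MTT as formazan absorbance at 594 nm and expressed relative to control.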

Data set [9] relates to SH-SY5Y. Briefly: Cytotoxicity against human SH-SY5Y cells assessed as cell viability at 5 uM by MTT assay relative to control. It counts as functional. Conditions: read-out: Activity. A digest of the protocol:
as §3

The target of data set [10] is T2, Amine oxidase [flavin-containing] B. As to the kind of experiment: Reversible inhibition of MAO-B (unknown origin) assessed as residual activity at 1 times IC50 incubated for 30 mins by dilution method relative to control. As to conditions: 0.5 h.
For data set [11], the target named is Amyloid-beta precursor protein (Homo sapiens) (UniProt P05067). Briefly: Inhibition of self-induced amyloid beta (1 to 42 residues) (unknown origin) aggregation at 20 uM incubated at 24 hrs by fluorimetry-based thioflavin T assay. An outline of the steps: (§5)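 Aβ1-42 pretreated with HFIP (1 mg mL−1) and dried, then incubated with compound (20 μM) at 37 °C for 24 h; an aliquot transferred and incubated further to 48 h. Glycine–NaOH buffer pH 8.0 with 5 μM ThT added; fluorescence read at 440–485 nm. % inhibition calculated against the Aβ-only control taken as 0%.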
Sequence of Amyloid-beta precursor protein (Homo sapiens) (P05067 whole entry, the tested form may be a part): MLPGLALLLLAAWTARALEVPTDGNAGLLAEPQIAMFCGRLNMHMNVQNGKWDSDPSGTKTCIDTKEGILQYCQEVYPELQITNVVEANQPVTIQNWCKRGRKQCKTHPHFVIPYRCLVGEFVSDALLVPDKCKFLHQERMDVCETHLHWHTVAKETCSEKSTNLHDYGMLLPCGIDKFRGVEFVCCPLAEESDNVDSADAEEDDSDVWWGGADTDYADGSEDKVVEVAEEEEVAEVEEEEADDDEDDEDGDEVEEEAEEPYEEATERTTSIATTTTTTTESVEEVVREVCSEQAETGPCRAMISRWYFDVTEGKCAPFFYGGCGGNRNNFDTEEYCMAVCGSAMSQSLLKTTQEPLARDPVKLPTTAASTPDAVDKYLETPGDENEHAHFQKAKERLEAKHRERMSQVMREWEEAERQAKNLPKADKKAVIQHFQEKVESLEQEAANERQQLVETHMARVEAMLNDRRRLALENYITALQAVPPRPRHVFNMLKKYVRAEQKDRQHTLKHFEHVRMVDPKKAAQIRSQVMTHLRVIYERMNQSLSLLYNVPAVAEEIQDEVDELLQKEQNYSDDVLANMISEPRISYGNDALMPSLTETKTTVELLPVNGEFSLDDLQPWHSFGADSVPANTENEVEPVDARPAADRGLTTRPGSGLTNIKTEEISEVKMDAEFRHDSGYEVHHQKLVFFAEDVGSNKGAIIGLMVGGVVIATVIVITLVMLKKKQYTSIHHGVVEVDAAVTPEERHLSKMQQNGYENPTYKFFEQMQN

In data set [12] the test system is SH-SY5Y. Briefly: Cytotoxicity against human SH-SY5Y cells assessed as reduction in cell viability at 1 to 25 uM by MTT assay. It counts as functional, cell-based. As to conditions: dose 1-25 µM. A digest of the protocol:
as §3

Data set [13] concerns SH-SY5Y. Briefly: Neuroprotective activity against 6-OHDA-induced cytotoxicity in human SH-SY5Y cells assessed as cell viability at 5 uM incubated for 24 hrs followed by exposure to 6-OHDA by MTT assay relative to control. It counts as functional. Conditions: read-out: Activity. A digest of the protocol: as §4
For data set [14], the system named is SH-SY5Y. As to the kind of experiment: Inhibition of ROS production in human SH-SY5Y cells assessed as intracellular ROS level at 5 uM incubated for 24 hrs by DCF-DA staining based fluorescence analysis relative to control. It counts as functional. An outline of the steps: (§6)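 Cultured SH-SY5Y cells exposed to compound (1, 5, 25 μM) for 24 h; intracellular ROS detected with DCF-DA, which is converted to fluorescent 2,7-DCF, read at ex 478/em 518 nm. Inhibition is expressed relative to control. Mean ± SD of triplicate or more independent experiments.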

Data set [15] deals with Amyloid-beta precursor protein (Homo sapiens) (UniProt P05067). As to the kind of experiment: Inhibition of self-induced amyloid beta (1 to 42 residues) (unknown origin) aggregation at 20 uM incubated at 48 hrs by fluorimetry-based thioflavin T assay. A digest of the protocol: as §5
For data set [16], the target named is T1, Cholinesterase. Briefly: Inhibition of recombinant BuChE (unknown origin) using BTCI as substrate at 20 uM preincubated for 30 mins followed by substrate addition by TECAN multiplate reader analysis relative to control. An outline of the steps: as §1
For data set [17], the target named is T2, Amine oxidase [flavin-containing] B. Briefly: Inhibition of recombinant MAO-B (unknown origin) at 20 uM preincubated for 30 mins followed substrate addition by Amplex Red reagent based fluorescence analysis relative to control. A digest of the protocol:
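Recombinant MAO enzyme preincubated with compound 30 min at 37 °C; substrate, HRP and Amplex Red working solution then added; H2O2 formation read at 37 °C by fluorescence, ex 545/em 590 nm. Screening at 20 μM as % inhibition versus control; IC50 only for compounds above 50% inhibition at 20 μM; triplicate (n = 3).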

Data set [18] shares this target. Briefly: Inhibition of recombinant MAO-B (unknown origin) preincubated for 30 mins followed substrate addition by Amplex Red reagent based fluorescence analysis.
The target is the same in data set [19]. Briefly: Reversible inhibition of MAO-B (unknown origin) assessed as residual activity at 100 times IC50 incubated for 30 mins by dilution method relative to control. Conditions: 0.5 h.
For data set [20], the system named is SH-SY5Y. As to the kind of experiment: Neuroprotective activity against 6-OHDA-induced cytotoxicity in human SH-SY5Y cells assessed as cell viability at 1 uM incubated for 24 hrs followed by exposure to 6-OHDA by MTT assay relative to control. It counts as functional. As to conditions: read-out: Activity. A digest of the protocol: as §4
The target in data set [21] is T1, Cholinesterase. Briefly: Inhibition of recombinant BuChE (unknown origin) using BTCI as substrate preincubated for 30 mins followed by substrate addition by TECAN multiplate reader analysis. An outline of the steps: as §1
The subject of data set [22] is SH-SY5Y. Briefly: Inhibition of ROS production in human SH-SY5Y cells assessed as intracellular ROS level at 25 uM incubated for 24 hrs by DCF-DA staining based fluorescence analysis relative to control. It counts as functional. An outline of the steps: as §6
The target of data set [23] is T3, Acetylcholinesterase. Briefly: Reversible inhibition of AChE (unknown origin) assessed as residual activity at 100 times IC50 incubated for 30 mins by dilution method relative to control. A digest of the protocol:
as §2

Data set [24] addresses T2, Amine oxidase [flavin-containing] B. As to the kind of experiment: Reversible inhibition of MAO-B (unknown origin) assessed as residual activity at 0.1 times IC50 incubated for 30 mins by dilution method relative to control. As to conditions: 0.5 h.
For data set [25], the target named is T3, Acetylcholinesterase. As to the kind of experiment: Reversible inhibition of AChE (unknown origin) assessed as residual activity at 10 times IC50 incubated for 30 mins by dilution method relative to control. An outline of the steps: as §2
For data set [26], the system named is SH-SY5Y. Briefly: Cytotoxicity against human SH-SY5Y cells assessed as cell viability at 25 uM by MTT assay relative to control. It counts as functional. As to conditions: read-out: Activity. A digest of the protocol: as §3
Data set [27] concerns SH-SY5Y. Briefly: Inhibition of ROS production in human SH-SY5Y cells assessed as intracellular ROS level at 1 uM incubated for 24 hrs by DCF-DA staining based fluorescence analysis relative to control. It counts as functional. An outline of the steps:
as §6

By IC50 is commonly meant the concentration that inhibits the measured activity by half. Turning to `O=C(NCCC1CCN(Cc2ccccc2)CC1)c1coc2cc(OCc3ccccc3)ccc2c1=O`, the IC50 in data set [1] worked out at 5.24 µM; in data set [2], 0.272 µM; in [3], 0.37 µM.
As a reminder, the inhibition is the share of the control response that was lost under treatment. For `C#CCOc1c(CN2CCCCC2)cc(-c2cc(=O)c3ccccc3o2)cc1OC`, the Activity in data set [4] was 71.3%; in [5], 32.6%; in data set [7], 47.2%; in data set [10], 58.9%; in data set [12] it was “Not toxic”; in data set [19], 14%. In addition, the values for the Activity in data set [23], in [24] and in [25] were 25.3%, 76.3% and 33.1%, respectively. In addition, the viability at 1 µM in data set [6] came out at 97.1%; in data set [20], 51.9%. For the same compound, the viability at 25 µM in data set [8] was found to be 46.9%; in [26] it was 91.9%. Also, the viability at 5 µM is 94.4% in [9] and 49.4% in data set [13]. Besides, the inhibition came to 22.4% in data set [11], 28.5% in data set [15] and 89.9% in data set [16]. Besides, the inhibition at 5 µM in [14] turned out to be 51%. Further, the inhibition at 20 µM in data set [17] was found to be 50.8%. The IC50 in data set [18] worked out at 19.6 µM; in data set [21] it was 1.95 µM. In [22], the inhibition at 25 µM stood at 47%. In addition, the inhibition at 1 µM in data set [27] worked out at 82.8%.
